ChEMBL document CHEMBL4049440, “First Dual Inhibitors of Steroid Sulfatase (STS) and 17β-Hydroxysteroid Dehydrogenase Type 1 (17β-HSD1): Designed Multiple Ligands as Novel Potential Therapeutics for Estrogen-Dependent Diseases” (J Med Chem, 2017)
Active and inactive are the calls of the source. No cut-off for these calls is given here.

What was measured:
[1] = biological target: T1, 17-beta-hydroxysteroid dehydrogenase type 1 (Homo sapiens, UniProt P14061); assay: Inhibition of human placental cytosolic 17beta-HSD1 using [3H]-E1/E1 substrate and NADH after 10 mins by HPLC based radio-detection method
T1 sequence (P14061 whole entry): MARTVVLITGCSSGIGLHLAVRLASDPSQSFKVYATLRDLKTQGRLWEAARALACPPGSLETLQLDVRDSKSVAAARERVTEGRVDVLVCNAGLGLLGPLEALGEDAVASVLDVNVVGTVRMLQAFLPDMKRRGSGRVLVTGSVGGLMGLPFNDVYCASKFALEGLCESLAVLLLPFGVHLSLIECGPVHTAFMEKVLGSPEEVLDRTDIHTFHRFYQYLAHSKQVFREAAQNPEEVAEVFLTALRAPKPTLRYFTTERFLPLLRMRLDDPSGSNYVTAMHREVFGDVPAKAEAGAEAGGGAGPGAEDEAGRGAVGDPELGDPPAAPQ
Method in brief: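 Cell-free assay with the cytosolic fraction of human placenta as the 17β-HSD1 source and radiolabeled E1 as substrate, with test compound present.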

[2] = biological target: T2, Steryl-sulfatase (Homo sapiens) (UniProt P08842); assay: Inhibition of human placental microsomal STS assessed as formation of E1 at 1 uM preincubated for 30 mins followed by addition of E1S as substrate measured after 20 mins by ELISA
T2 sequence (whole entry): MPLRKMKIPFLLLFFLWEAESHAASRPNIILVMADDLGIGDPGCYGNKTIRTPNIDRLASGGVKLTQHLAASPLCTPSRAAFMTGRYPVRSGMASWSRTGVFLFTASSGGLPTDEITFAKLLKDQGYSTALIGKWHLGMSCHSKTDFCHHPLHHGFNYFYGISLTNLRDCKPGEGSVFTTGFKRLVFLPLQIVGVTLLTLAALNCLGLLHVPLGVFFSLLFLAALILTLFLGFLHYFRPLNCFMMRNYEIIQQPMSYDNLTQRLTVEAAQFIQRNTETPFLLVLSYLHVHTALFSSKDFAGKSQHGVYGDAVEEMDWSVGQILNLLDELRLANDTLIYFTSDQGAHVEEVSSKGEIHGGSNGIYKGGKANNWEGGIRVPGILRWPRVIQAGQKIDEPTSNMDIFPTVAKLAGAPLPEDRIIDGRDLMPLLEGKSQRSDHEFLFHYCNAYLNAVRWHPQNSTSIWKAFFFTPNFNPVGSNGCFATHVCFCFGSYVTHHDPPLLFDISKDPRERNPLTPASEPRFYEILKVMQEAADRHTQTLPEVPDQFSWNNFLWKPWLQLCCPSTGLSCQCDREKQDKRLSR
Method in brief: (§1)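 Human placental STS incubated with estrone sulfate (E1S) as substrate in the presence of inhibitor; estrone (E1) formed was quantified by ELISA.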

[3] = Stability of the compound in Tris-HCl buffer at pH 7.2 after 30 mins; assay type: physicochemical; conditions: pH 7.2, 0.5 h
Method in brief: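 Compound incubated in 20 mM Tris-HCl buffer, pH 7.2, at 37 °C for 30 min. Remaining parent compound was measured, with sulfamate cleavage to the phenolic OH product monitored.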

[4] = Selectivity factor, ratio of IC50 for human placental microsomal 17beta-HSD2 cells to IC50 for human placental cytosolic 17beta-HSD1
[5] = biological target: T3, 17-beta-hydroxysteroid dehydrogenase type 2 (Homo sapiens, UniProt P37059); assay: Inhibition of human placental microsomal 17beta-HSD2 using [3H]-E2/E2 substrate and NAD+ after 20 mins by HPLC based radio-detection method
T3 sequence (P37059 whole entry): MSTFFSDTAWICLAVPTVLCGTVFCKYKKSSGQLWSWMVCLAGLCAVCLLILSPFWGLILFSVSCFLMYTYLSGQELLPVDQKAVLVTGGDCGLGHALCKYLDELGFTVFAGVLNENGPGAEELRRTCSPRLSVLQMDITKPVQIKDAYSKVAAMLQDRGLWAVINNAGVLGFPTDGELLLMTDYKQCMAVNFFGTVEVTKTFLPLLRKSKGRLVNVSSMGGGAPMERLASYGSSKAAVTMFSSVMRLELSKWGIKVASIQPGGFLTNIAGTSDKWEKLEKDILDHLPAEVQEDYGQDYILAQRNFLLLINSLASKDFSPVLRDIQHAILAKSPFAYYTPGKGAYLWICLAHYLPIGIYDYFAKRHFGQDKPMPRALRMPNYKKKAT

[6] = biological target: T4, Steryl-sulfatase (Homo sapiens, UniProt P08842); assay: Inhibition of human placental microsomal STS assessed as formation of E1 preincubated for 30 mins followed by addition of E1S as substrate measured after 20 mins by ELISA; method in brief: as §1
T4 sequence (P08842 whole entry): T2 sequence (whole entry)

[7] = biological target: T4, Steryl-sulfatase; assay: Inhibition of STS in human T47D cells preincubated for 1 hr followed by addition of [3H]-E1S/E1S as substrate measured after 24 hrs by HPLC based radio-detection method; assay type: cell-based
[8] = biological target: T1, 17-beta-hydroxysteroid dehydrogenase type 1; assay: Inhibition of 17beta-HSD1 in human T47D cells preincubated for 1 hr followed by addition of [3H]-E1/E1 as substrate measured after 30 mins by HPLC based radio-detection method; assay type: cell-based
[9] = biological target: T4, Steryl-sulfatase; assay: Irreversible inhibition of STS in human T47D cells preincubated for 2 hrs followed by compound washout and addition of [3H]-E1S/E1S as substrate measured after 24 hrs by HPLC based radio-detection method; assay type: cell-based
[10] = test system: T47D; assay: Antiproliferative activity against E1S/E1-stimulated human T47D cells assessed as reduction in cell viability measured after 7 days after MTT assay; assay type: functional, cell-based
[11] = biological target: T2, Steryl-sulfatase (Homo sapiens); assay: Inhibition of STS in human T47D cells assessed as [3H]-E1S level at 400 nM after 48 hrs by HPLC based radio-detection method (reference value: 3.9%); assay type: cell-based; parameters: scale not given: the % may be the effect or the level left
[12] = biological target: T5, 17-beta-hydroxysteroid dehydrogenase type 1 (Homo sapiens) (UniProt P14061); assay: Inhibition of 17beta-HSD1 in human T47D cells assessed as [3H]-E1 level at 400 nM after 48 hrs by HPLC based radio-detection method (reference value: 0.9%); assay type: cell-based; parameters: scale not given: the % may be the effect or the level left
T5 sequence (whole entry): T1 sequence (P14061 whole entry)

[13] = biological target: T5, 17-beta-hydroxysteroid dehydrogenase type 1 (Homo sapiens); assay: Inhibition of 17beta-HSD1 in human T47D cells assessed as [3H]-E2 level at 400 nM after 48 hrs by HPLC based radio-detection method (reference value: 95.2%); assay type: cell-based; parameters: scale not given: the % may be the effect or the level left
[14] = test system: T47D; assay: Cytotoxicity against human T47D cells assessed as reduction in cell viability at 400 nM after 7 days by MTT assay; assay type: cell-based; conditions: 168 h, 0.4 µM
[15] = test system: HEK293; assay: Cytotoxicity against HEK293 cells assessed as reduction in cell viability at 0.1 to 1 uM after 48 hrs by MTT assay; assay type: cell-based; conditions: human, hek293, 48 h
[16] = test system: T47D; assay: Antiproliferative activity against E2-stimulated human T47D cells assessed as reduction in cell viability at 400 nM measured after 7 days after MTT assay; assay type: functional, cell-based
[17] = biological target: T5, 17-beta-hydroxysteroid dehydrogenase type 1 (Homo sapiens); assay: Irreversible inhibition of 17beta-HSD1 in human T47D cells at 50 nM preincubated for 2 hrs followed by compound washout and addition of […] as substrate measured after 24 hrs by HPLC based radio-detection method; assay type: cell-based
[18] = biological target: T5, 17-beta-hydroxysteroid dehydrogenase type 1 (Homo sapiens); assay: Inhibition of 17beta-HSD1 in human T47D cells at 1 uM preincubated for 1 hr followed by addition of [3H]-E1/E1 as substrate measured after 30 mins by HPLC based radio-detection method; assay type: cell-based
[19] = test system: T47D; assay: Antiproliferative activity against E1S/E1-stimulated human T47D cells assessed as cell viability at 50 to 200 nM measured after 7 days after MTT assay relative to control; assay type: functional
[20] = biological target: T2, Steryl-sulfatase (Homo sapiens); assay: Inhibition of STS in human T47D cells assessed as [3H]-E1S level at 200 nM after 48 hrs by HPLC based radio-detection method; assay type: cell-based; parameters: scale not given: the % may be the effect or the level left
[21] = biological target: T5, 17-beta-hydroxysteroid dehydrogenase type 1 (Homo sapiens); assay: Inhibition of 17beta-HSD1 in human T47D cells assessed as [3H]-E1 level at 200 nM after 48 hrs by HPLC based radio-detection method (reference value: 0.9%); assay type: cell-based; parameters: scale not given: the % may be the effect or the level left
[22] = biological target: T5, 17-beta-hydroxysteroid dehydrogenase type 1 (Homo sapiens); assay: Inhibition of 17beta-HSD1 in human T47D cells assessed as [3H]-E2 level at 200 nM after 48 hrs by HPLC based radio-detection method (reference value: 95.2%); assay type: cell-based; parameters: scale not given: the % may be the effect or the level left
[23] = biological target: T5, 17-beta-hydroxysteroid dehydrogenase type 1 (Homo sapiens); assay: Inhibition of human placental cytosolic 17beta-HSD1 at 1 uM using [3H]-E1/E1 substrate and NADH after 10 mins by HPLC based radio-detection method
Method in brief: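 Enzyme from the cytosolic fraction of human placenta, incubated with radiolabelled estrone as substrate. Values are the mean of at least two independent experiments, each run in duplicate, with standard deviation under 15%.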

[24] = biological target: T6, 17beta-HSD2 (17-beta-hydroxysteroid dehydrogenase type 2) (Homo sapiens, UniProt P37059); assay: Inhibition of human placental microsomal 17beta-HSD2 at 1 uM using [3H]-E2/E2 substrate and NAD+ after 20 mins by HPLC based radio-detection method; conditions: human placental microsomal 17beta-HSD2, probe [3H]-E2/E2
T6 sequence (P37059 whole entry): T3 sequence (P37059 whole entry)

[25] = biological target: T2, Steryl-sulfatase (Homo sapiens); assay: Inhibition of STS in human T47D cells at 1 uM preincubated for 1 hr followed by addition of [3H]-E1S/E1S as substrate measured after 24 hrs by HPLC based radio-detection method; assay type: cell-based
[26] = biological target: T2, Steryl-sulfatase (Homo sapiens); assay: Irreversible inhibition of STS in human T47D cells at 1 uM preincubated for 2 hrs followed by compound washout and addition of [3H]-E1S/E1S as substrate measured after 24 hrs by HPLC based radio-detection method; assay type: cell-based

NS(=O)(=O)Oc1ccccc1-c1ccc(C(=O)c2c(F)ccc(O)c2F)s1
IC50 [1]: 22.5 nM | inhibition [2]: < 10% | Stability [3]: Stable | Ratio IC50 [4]: 0.2 | IC50 [5]: 4.1 nM

NS(=O)(=O)Oc1ccc(-c2ccc(C(=O)c3c(F)ccc(O)c3F)s2)cc1F
IC50 [6]: 81.8 nM | IC50 [1]: 2.5 nM | IC50 [7]: 5.1 nM | IC50 [8]: 20 nM | IC50 [9]: 5.7 nM | Activity [10]: Dose-dependent effect | Stability [3]: Stable | Ratio IC50 [4]: 5.5 | IC50 [5]: 13.7 nM

Cc1cc(-c2ccc(C(=O)c3c(F)ccc(O)c3F)s2)ccc1OS(N)(=O)=O
IC50 [6]: 221 nM | IC50 [1]: 32.4 nM | Stability [3]: Stable | Ratio IC50 [4]: 1 | IC50 [5]: 31.2 nM

Cc1cc(OS(N)(=O)=O)ccc1-c1ccc(C(=O)c2c(F)ccc(O)c2F)s1
IC50 [6]: 35 nM | IC50 [1]: 43.5 nM | Stability [3]: Stable | Ratio IC50 [4]: 0.9 | IC50 [5]: 40 nM

NS(=O)(=O)Oc1ccc(-c2ccc(C(=O)c3c(F)ccc(O)c3F)s2)cc1Cl
IC50 [6]: 143 nM | IC50 [1]: 1.1 nM | IC50 [7]: 15.6 nM | IC50 [8]: 22.2 nM | IC50 [9]: 16.4 nM | Activity [10]: Dose-dependent effect | Activity [11]: 50% | Activity [12]: 48.9% | Activity [13]: 1.1% | Activity [14]: Non-Toxic | Activity [15]: Non-Toxic | Activity [16]: inactive | Stability [3]: Stable | inhibition [17]: inactive | Ratio IC50 [4]: 33 | IC50 [5]: 36.1 nM

NS(=O)(=O)Oc1ccc2c3c(c(=O)oc2c1)CCCCC3 [IROSUSTAT]
inhibition [18]: < 5% | Activity [19]: 200% | Activity [20]: 50% | Activity [21]: 0.8% | Activity [22]: 49.2% | inhibition [23]: < 10% | inhibition at 20 min, 1 µM [24]: < 10%

O=C(c1ccc(-c2ccc(O)cc2)s1)c1c(F)ccc(O)c1F
IC50 [1]: 3.1 nM | inhibition [25]: < 5% | IC50 [8]: 7.9 nM | inhibition [26]: < 5% | Activity [19]: 150% | Activity [20]: 3.5% | Activity [21]: 88.4% | Activity [22]: 7.9% | inhibition [2]: < 10% | Ratio IC50 [4]: 23.1
